Assay outcomes: PubChem, several laboratories
The list is not random: actives were taken first. Their share in the collection is about 2.1%.
ARNT TACC3 PPI: ARNT/TACC3 interaction disruption | inhibition, % at 9.99 µM | 0.66% of 390,000 active | Q9Y6A5 | AlphaScreen His-ARNT PAS-B/GST-TACC3 binding, luminescence; TACC3 fragment carries E629A point mutation;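 active means mean inhibition of replicates at least 50% and at least half of replicates each reaching 50%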;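 further: 0% = complete ARNT plus TACC3 wells and 100% = ARNT alone without TACC3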
RTF Ca sens inh: cardiac RTF calcium desensitization. P19429+P45379. inhibition, % at 7.15 µM. IANBD-labeled cardiac RTF, Ca2+ fluorescence. AID 493244. 0.12% of 340,000 active;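 active means inhibition above the mean inhibition of all tested compounds plus 3 SD, cut at about 17% in these data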;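 further: assay run at fixed EC70 calcium of 1.6 mM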
Mot1-301 SUMO: SUMOylation pathway inhibition by Mot1-301 growth rescue; growth rescue, % at 18.8 µM; S. cerevisiae Mot1-301 growth rescue, ATP luminescence, 38.5C; percent above DMSO median, 100 means doubled; 1% of 320,000 active;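 active means every valid replicate shows activation above 250% relative to neutral control wells; inactive means the rest, any valid replicate at or below 250%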;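 further: OY570 slx delta 5 strain wells were the positive control but not used for scaling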
Efflux pump inh: antifungal efflux pump inhibition, Nile Red retention | S. cerevisiae Candida pump triplex | inhibition, % at 10 µM | 0.44% of 330,000 active;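 active means plate passing quality check with inhibition over a set limit, or well fluorescence over plate mean plus 4 SD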;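 further: Nile Red retained in pooled yeast measured as flow cytometry median fluorescence; 0% = buffer negative control and 100% = Enniatin B positive control; higher means more Nile Red kept so more efflux inhibition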
RTF Ca sens act: cardiac RTF calcium sensitization; activation, % at 7.2 µM; IANBD-labeled TnC RTF fluorescence at EC20 calcium; 0% EC20 calcium, 100% full calcium; 0.24% of 340,000 active; P19429+P45379;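 active means activation above the mean over all tested compounds plus 3 SD, cut at about 30% in these data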;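 further: rise in fluorescence read as greater calcium sensitivity of cardiac thin filaments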
UCH37 DUB inh: inhibitors of human deubiquitinating enzyme UCH37; Q9Y5K5; purified proteasome/UCH37, Ub-AMC cleavage fluorescence; inhibition, % (no concentration beside the values); 0.33% of 330,000 active; AID 588478;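 active means mean inhibition over replicate wells above about 20%, limit read from the data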;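 further: 0% = compound-free wells with enzyme and 100% = wells lacking proteasome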
Target sequence (Q9Y5K5 whole entry, looked up): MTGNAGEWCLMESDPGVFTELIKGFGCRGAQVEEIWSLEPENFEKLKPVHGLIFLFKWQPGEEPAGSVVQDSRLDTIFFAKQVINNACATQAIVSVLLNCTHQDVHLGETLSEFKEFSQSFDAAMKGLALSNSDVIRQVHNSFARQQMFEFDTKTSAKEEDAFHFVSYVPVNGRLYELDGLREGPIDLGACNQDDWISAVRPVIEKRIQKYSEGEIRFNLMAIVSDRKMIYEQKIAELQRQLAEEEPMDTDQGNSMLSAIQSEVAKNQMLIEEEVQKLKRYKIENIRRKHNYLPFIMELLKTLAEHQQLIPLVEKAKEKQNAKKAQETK
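Material: human UCH37 enzyme supplied as purified proteasome complex / Amount: 0.15 nM proteasome as dispensed / Buffer or medium: pH 7.4 Tris-HCl (50 mM) with ovalbumin, ATP-MgCl2, DTT / Times: preincubation 30 min, reaction 25 min, room temperature / Technique: AMC fluorescence from Ub-AMC cleavage, excitation 355 nm, emission 460 nm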
Mot1 SUMO dose: yeast SUMO pathway inhibition in dose response; 2,300 tested, under 10 active; growth activity, percent, % at 42 µM; AID 493004; shares compounds with Mot1-301 SUMO; S. cerevisiae Mot1-301 galactose growth, ATP luminescence, 24 h; -100 = growth of slx-deleted rescue strain;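 active means Signal drops as the depositor expects, and the fitted half-maximal dose is no more than ten times the top valid tested dose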;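 further: more negative values mean stronger growth rescue toward the control strain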
* hit, by the source's call; nt = no result given; + = active, no number; ! = not active in a repeat; [ ] = another dose, or the depositor's remark.

SMILES	ARNT TACC3 PPI	RTF Ca sens inh	Mot1-301 SUMO	Efflux pump inh	RTF Ca sens act	UCH37 DUB inh	Mot1 SUMO dose
CCS(=O)(=O)N1CCC(C(=O)NCCCN2CCN(c3ccccc3F)CC2)CC1	-2	-2	481*	0	2	1	1
O=C(NN=Cc1ccccn1)C(=O)N1CCCCCC1	nt	nt	nt	nt	nt	3	nt
CCc1ccc(C=Nn2cnnc2)cc1	nt	nt	nt	nt	nt	1	nt
O=[N+]([O-])c1cc(C=NN2CCN(Cc3ccccc3)CC2)ccc1Cl	nt	nt	nt	nt	nt	4	nt
C=CCN(C(=O)CNC(=O)c1ccco1)C(C(=O)NC1CCCCC1)c1ccccc1 (stereo not drawn)	nt	2	737*	0	12	4	0
C(=Nc1nc2ccccc2n1Cc1ccccc1)c1cccs1	nt	nt	nt	nt	nt	5	nt
Fc1ccc(NN=C(c2ccccc2)c2ccccn2)cc1	nt	nt	nt	nt	nt	4	nt
CNC(=S)NN=Cc1c(C)nn(-c2cccc(Cl)c2)c1Cl	nt	nt	nt	nt	nt	3	nt
Cc1ccc(N(CC(=O)Nc2cccc(C)c2)S(=O)(=O)c2cccc3nonc23)cc1	-10	1	616*	0	2	2	0[21 µM]
COc1cc(C=NNc2ncc(C(F)(F)F)cc2Cl)cc(OC)c1OC	nt	nt	nt	nt	nt	-8	nt
CC1CC(C)(C)N2C(=O)C3(Nc4ccccc4S3)c3cccc1c32 (stereo not drawn)	7	-13	723*	0	3	5	-2
OC1CCN(c2cc(-c3ccccc3)nc3cc(-c4ccc(F)cc4)nn23)CC1	-5	-2	-28	0	4	-389	nt
CCOC(=O)C1=C(C)NC(C)=C(C(=O)OCC)C1C(=O)OC1CCOC1=O (stereo not drawn)	4	-10	463*	0	0	-23	0
COc1ccc(C=NNC(=O)c2ccc(COc3ccccc3Cl)o2)c(OC)c1C	nt	nt	nt	nt	nt	-4	nt
CN(C(=O)c1cccnc1)c1nnc(-c2cnccn2)s1	3	-1	1	0	1	1	nt
CCCOc1ccc(C=NNC(=O)C(=O)Nc2ccccn2)cc1	nt	nt	nt	nt	nt	5	nt
CC(=NNC(=S)NC1CCCCC1)c1ccc(C#N)cc1	nt	nt	nt	nt	nt	6	nt
O=C(NN=Cc1ccc2c(c1)OCO2)c1cc(-c2ccccc2Cl)nc2ccccc12	nt	nt	nt	nt	nt	-17	nt
COc1ccc(C(=O)Nc2ccccn2)cc1S(=O)(=O)N1CCOCC1	1	-2	-7	0	0	1	nt
CCN1C(=NCC(C)C)N[C@@H](c2cccc(C(F)(F)F)c2)C(C(=O)OC)=C1C	0	-5	779*	0	5	nt	0
COc1ccc(CCNC(=O)C(=O)NN=Cc2cccs2)cc1OC	nt	nt	nt	nt	nt	6	nt
CCn1nc(CC(=O)Nc2ccc(-n3cnnn3)c(C)c2)c2ccccc2c1=O	nt	1	724*	0	4	nt	1
C[C@@H](NC(=O)OC(C)(C)C)C(=O)NCC1CCC(C(=O)N[C@@H](Cc2ccccc2)C(=O)O)CC1 (stereo partly drawn)	-2	4	0	0	1	0	nt
COc1cccc(OC)c1C(=O)N1CCN(Cc2ccccc2C)CC1	-1	-1	359*	0	-1	2	1
C(=NNc1ccccn1)c1cccnc1	nt	nt	nt	nt	nt	13	nt
SMILES	ARNT TACC3 PPI	RTF Ca sens inh	Mot1-301 SUMO	Efflux pump inh	RTF Ca sens act	UCH37 DUB inh	Mot1 SUMO dose
O=C(O)COc1ccc(Br)cc1/C=N\Nc1ccccn1	9	-5	425*	0	1	nt	1
C[C@@H]1CCCCO[C@@H](CN(C)C(=O)CCC(F)(F)F)[C@@H](C)CN([C@H](C)CO)C(=O)c2cc(NC(=O)CCCN(C)C)ccc2O1	10	nt	nt	nt	nt	nt	nt
Cc1ccc(S(=O)(=O)NCc2ccc(C(=O)N3CCN(c4ccccn4)CC3)cc2)cc1	nt	-9	662*	0	-6	1	1
CCCCn1c2nc3ccccc3nc2c2c(=O)n(CCC)cnc21	-2	2	731*	0	-3	-46	0
Cc1cc(C)cc(OC(=O)CS(=O)c2ccc(C(F)(F)F)cc2[N+](=O)[O-])c1 (stereo not drawn)	-6	0	511*	0	-11	4	-1
CCC(C)[C@H](N)c1nnc(SCC(=O)Nc2cccc(Cl)c2)o1 (stereo partly drawn)	1	6	558*	0	-3	3	0
COc1ccc(NC(=O)CSCC(=O)Nc2ccccc2C(=O)N2CCCCC2)cc1	-12	2	0	0	2	-1	nt
